Data set [1] concerns Plasma. The data set can be described thus: Metabolic stability in human plasma. The data set is classed as ADME, cell-free. The method, boiled down: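 Compound incubated at 10 μM in rat or human plasma at 37 °C. Samples taken at 0 and 4 h were analysed by mass spectrometry for parent and metabolites.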
Data set [2] relates to Plasma. The data set can be described thus: Metabolic stability in rat plasma. The format is ADME, cell-free.
Data set [3] addresses Cytochrome P450 2D6 (Homo sapiens, UniProt P10635). The data set can be described thus: Inhibition of CYP2D6 in human liver microsomes by LC-MS/MS analysis. The format is ADME.
Data set [4] can be described thus: Plasma concentration in Sprague-Dawley rat at 0.2 mg/kg, iv after 0.25 hrs by LC-MS/MS analysis.
Data set [5] is described as follows: Drug concentration in Sprague-Dawley rat brain at 0.2 mg/kg, iv after 0.25 hrs by LC-MS/MS analysis. Conditions: read-out: Drug uptake.
Data set [6] concerns the target T1, Cytochrome P450 1A2 (Homo sapiens, UniProt P05177).
T1 sequence (P05177 whole entry): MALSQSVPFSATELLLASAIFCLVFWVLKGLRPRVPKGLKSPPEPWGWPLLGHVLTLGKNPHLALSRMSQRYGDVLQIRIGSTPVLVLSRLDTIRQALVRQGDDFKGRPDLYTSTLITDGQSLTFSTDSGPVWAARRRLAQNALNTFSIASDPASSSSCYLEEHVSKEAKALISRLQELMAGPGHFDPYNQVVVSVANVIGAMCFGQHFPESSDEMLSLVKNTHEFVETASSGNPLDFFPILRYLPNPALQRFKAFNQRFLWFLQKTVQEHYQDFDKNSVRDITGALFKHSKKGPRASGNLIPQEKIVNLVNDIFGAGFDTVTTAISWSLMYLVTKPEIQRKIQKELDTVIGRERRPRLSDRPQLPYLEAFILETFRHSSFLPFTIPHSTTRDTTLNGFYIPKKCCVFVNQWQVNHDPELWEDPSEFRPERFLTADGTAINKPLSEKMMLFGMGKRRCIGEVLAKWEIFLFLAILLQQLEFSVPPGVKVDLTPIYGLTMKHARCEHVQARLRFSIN
The data set can be described thus: Inhibition of CYP1A2 in human liver microsomes by LC-MS/MS analysis. The data set is classed as ADME.

Data set [7] concerns the target Cytochrome P450 3A4 (Homo sapiens, UniProt P08684). The experiment in a line: Inhibition of CYP3A4 in human liver microsomes by LC-MS/MS analysis. The data set is classed as ADME. In general terms: Liver microsomes are vesicles of endoplasmic reticulum, rich in cytochrome P450 enzymes.
Data set [8] deals with T2, Metabotropic glutamate receptor 1 (Homo sapiens, UniProt Q13255). The data set can be described thus: Positive allosteric modulation of human mGlu1 receptor in HEK293 cells assessed as potentiation of glutamate-induced calcium mobiliztion by Fluo-4AM dye based fluorescence analysis. As to conditions: read-out: EC50. The format is functional, cell-based.
Data set [9] addresses Cytochrome P450 2C9 (Homo sapiens, UniProt P11712). The data set can be described thus: Inhibition of CYP2C9 in human liver microsomes by LC-MS/MS analysis. The data set is classed as ADME.
In data set [10] the target is Metabotropic glutamate receptor 1 (Rattus norvegicus, UniProt P23385). The experiment in a line: Positive allosteric modulation of rat mGlu1 receptor assessed as potentiation of glutamate-induced calcium mobiliztion by cell based assay. The data set is classed as functional. The method, boiled down:
(§1)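 Rat mGlu1 WT calcium mobilization concentration-response curves. EC50 and % Glu Max were derived from the curves.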

For data set [11], the target named is T2, Metabotropic glutamate receptor 1. The data set can be described thus: Positive allosteric modulation of human mGlu1 receptor in HEK293 cells assessed as potentiation of glutamate-induced calcium mobiliztion by Fluo-4AM dye based fluorescence analysis relative to glutamate. The data set is classed as functional, cell-based.
Target sequence in this assay (Q13255 19-1194 limits assumed): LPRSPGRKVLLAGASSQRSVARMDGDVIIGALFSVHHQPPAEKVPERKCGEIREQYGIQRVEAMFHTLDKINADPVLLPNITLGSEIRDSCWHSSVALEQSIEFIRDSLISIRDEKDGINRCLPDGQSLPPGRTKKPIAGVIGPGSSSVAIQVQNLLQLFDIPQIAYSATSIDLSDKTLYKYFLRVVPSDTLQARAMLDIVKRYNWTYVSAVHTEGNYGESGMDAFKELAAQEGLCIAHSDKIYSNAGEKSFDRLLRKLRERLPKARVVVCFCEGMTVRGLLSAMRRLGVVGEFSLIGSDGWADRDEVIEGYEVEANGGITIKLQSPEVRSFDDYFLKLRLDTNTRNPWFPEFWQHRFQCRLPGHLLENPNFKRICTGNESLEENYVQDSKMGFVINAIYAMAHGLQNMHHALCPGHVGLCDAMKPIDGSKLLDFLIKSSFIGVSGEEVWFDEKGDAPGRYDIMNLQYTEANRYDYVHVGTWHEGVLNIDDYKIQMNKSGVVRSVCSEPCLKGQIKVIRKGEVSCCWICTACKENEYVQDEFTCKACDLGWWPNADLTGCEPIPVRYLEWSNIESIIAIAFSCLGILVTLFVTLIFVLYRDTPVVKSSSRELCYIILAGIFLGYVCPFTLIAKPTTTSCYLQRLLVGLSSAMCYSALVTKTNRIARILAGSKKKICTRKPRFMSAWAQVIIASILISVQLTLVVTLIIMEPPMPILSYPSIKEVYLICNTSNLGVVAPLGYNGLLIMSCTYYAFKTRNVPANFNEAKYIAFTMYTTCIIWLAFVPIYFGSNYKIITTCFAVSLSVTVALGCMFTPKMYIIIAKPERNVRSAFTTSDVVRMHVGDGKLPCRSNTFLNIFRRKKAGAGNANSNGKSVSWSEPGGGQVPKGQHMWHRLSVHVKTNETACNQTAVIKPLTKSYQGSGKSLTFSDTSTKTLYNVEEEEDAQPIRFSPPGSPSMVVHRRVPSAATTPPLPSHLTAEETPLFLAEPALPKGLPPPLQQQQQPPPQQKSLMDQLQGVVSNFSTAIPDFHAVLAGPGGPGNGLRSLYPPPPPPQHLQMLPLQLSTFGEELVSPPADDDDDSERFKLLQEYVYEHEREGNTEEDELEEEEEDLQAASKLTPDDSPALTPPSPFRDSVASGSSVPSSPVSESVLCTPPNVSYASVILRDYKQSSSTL
Data set [12] has as its target Metabotropic glutamate receptor 7 (Homo sapiens) (UniProt Q14831). The data set can be described thus: Positive allosteric modulation of mGlu7 receptor (unknown origin) assessed as potentiation of glutamate-induced response by cell-based assay. The method, boiled down:
(§2)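 Selectivity counterscreen at the other mGlu subtypes using the standard fold-shift paradigm. Compound was tested at 10 μM against the glutamate concentration-response curve, and the shift of that curve was read.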

Data set [13] has as its target T2, Metabotropic glutamate receptor 1. The data set can be described thus: Agonist activity at human mGlu1 receptor in HEK293 cells assessed as calcium mobilization at 10 uM by Fluo-4AM dye based fluorescence analysis. The format is functional, cell-based. A general note: Calcium flux is commonly read through the fluorescence of an indicator in the cells.
Target sequence in this assay (Q13255 19-1194 limits assumed): as above
The nature of data set [14]: Mean residence time in Sprague-Dawley rat at 0.2 mg/kg, iv by LC-MS/MS analysis. Conditions: in vivo.
Data set [15] is described as follows: Intrinsic clearance in human liver microsomes at 1 uM by LC-MS/MS analysis. The data set is classed as ADME. Conditions: read-out: CLH.
For data set [16], the system named is Brain. The experiment in a line: Drug concentration in C57BL/6 mouse brain at 100 mg/kg, ip administered as single dose. As to conditions: in vivo, read-out: Drug uptake. The data set is classed as ADME, organism-based.
In data set [17] the target is T3, Metabotropic glutamate receptor 4 (Homo sapiens, UniProt Q14833). The experiment in a line: Positive allosteric modulation of human mGlu4 receptor assessed as potentiation of glutamate-induced calcium mobiliztion by cell based assay relative to PHCCC.
Data set [18] can be described thus: Ratio of drug level in brain to plasma of Sprague-Dawley rat at 0.2 mg/kg, iv after 0.25 hrs by LC-MS/MS analysis. Conditions: read-out: BPR.
The target of data set [19] is Metabotropic glutamate receptor 5 (Homo sapiens) (UniProt P41594). The experiment in a line: Positive allosteric modulation of mGlu5 receptor (unknown origin) assessed as potentiation of glutamate-induced response by cell-based assay. The gist of the method:
as §2

The target in data set [20] is Metabotropic glutamate receptor 6 (Homo sapiens) (UniProt O15303). The data set can be described thus: Positive allosteric modulation of mGlu6 receptor (unknown origin) assessed as potentiation of glutamate-induced response by cell-based assay. The gist of the method: as §2
The target of data set [21] is Metabotropic glutamate receptor 1 (Rattus norvegicus) (UniProt P23385). The experiment in a line: Positive allosteric modulation of rat mGlu1 receptor assessed as potentiation of glutamate-induced calcium mobiliztion by cell based assay relative to glutamate. The format is functional. The gist of the method: as §1
Data set [22] has as its system Plasma. The experiment in a line: Fraction unbound in rat plasma. The format is ADME, cell-free.
Data set [23] deals with T3, Metabotropic glutamate receptor 4. The data set can be described thus: Positive allosteric modulation of human mGlu4 receptor assessed as potentiation of glutamate-induced calcium mobiliztion by cell based assay. The data set is classed as functional. As to conditions: read-out: EC50.
Data set [24] can be described thus: Half life in Sprague-Dawley rat at 0.2 mg/kg, iv by LC-MS/MS analysis. As to conditions: in vivo.
In data set [25] the test system is Mus musculus. The experiment in a line: Toxicity in C57BL/6 mouse assessed as seizure activity at 100 mg/kg, ip administered as single dose measured for 3 hrs. The format is organism-based. Conditions: in vivo. The gist of the method: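 Male C57Bl/6 mice (25−30 g) dosed ip in 10% Tween 80 at 10 mL/kg: the mGlu5 ago-PAM at 1 or 3 mg/kg, the mGlu1 PAMs at 100 mg/kg. Behaviour was monitored continuously for 3 h and scored on a modified Racine scale (0−5).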

Data set [26] in a line: Plasma clearance in Sprague-Dawley rat at 0.2 mg/kg, iv by LC-MS/MS analysis.
Data set [27] concerns the target T2, Metabotropic glutamate receptor 1. The data set can be described thus: Positive allosteric modulation of human mGlu1 receptor in HEK293 cells assessed as potentiation of glutamate-induced calcium mobiliztion at 10 uM by Fluo-4AM dye based fluorescence analysis. The format is functional, cell-based.
Target sequence in this assay (Q13255 19-1194 limits assumed): as above
For data set [28], the target named is Metabotropic glutamate receptor 3 (Homo sapiens) (UniProt Q14832). The data set can be described thus: Positive allosteric modulation of mGlu3 receptor (unknown origin) assessed as potentiation of glutamate-induced response by cell-based assay. The gist of the method: as §2
For data set [29], the target named is Metabotropic glutamate receptor 2 (Homo sapiens) (UniProt Q14416). The data set can be described thus: Positive allosteric modulation of mGlu2 receptor (unknown origin) assessed as potentiation of glutamate-induced response by cell-based assay. The method, boiled down:
as §2

In data set [30] the test system is Rattus norvegicus. The data set can be described thus: Volume of distribution at steady state in Sprague-Dawley rat at 0.2 mg/kg, iv by LC-MS/MS analysis. Conditions: in vivo.
For data set [31], the target named is Metabotropic glutamate receptor 8 (Homo sapiens) (UniProt O00222). The data set can be described thus: Positive allosteric modulation of mGlu8 receptor (unknown origin) assessed as potentiation of glutamate-induced response by cell-based assay. The method, boiled down: as §2
Data set [32] has as its system Plasma. The data set can be described thus: Fraction unbound in human plasma. The format is ADME, cell-free.

One may read the IC50 as the concentration needed to halve the response being measured. High values mean weaker potency in that assay, low ones greater potency in that assay. By EC50 is commonly meant the concentration needed to bring the measured effect to its halfway point. As usually defined, the MRT is the average time that molecules of a dose stay in the body. By half-life is commonly meant how long it takes for the measured level to halve. A high value points to slow loss. The clearance is the rate of elimination divided by the concentration. Usually Vdss stands for a proportionality between amount in the body and measured concentration, not a real space.

Chain of Cytochrome P450 2D6 (P10635 whole entry): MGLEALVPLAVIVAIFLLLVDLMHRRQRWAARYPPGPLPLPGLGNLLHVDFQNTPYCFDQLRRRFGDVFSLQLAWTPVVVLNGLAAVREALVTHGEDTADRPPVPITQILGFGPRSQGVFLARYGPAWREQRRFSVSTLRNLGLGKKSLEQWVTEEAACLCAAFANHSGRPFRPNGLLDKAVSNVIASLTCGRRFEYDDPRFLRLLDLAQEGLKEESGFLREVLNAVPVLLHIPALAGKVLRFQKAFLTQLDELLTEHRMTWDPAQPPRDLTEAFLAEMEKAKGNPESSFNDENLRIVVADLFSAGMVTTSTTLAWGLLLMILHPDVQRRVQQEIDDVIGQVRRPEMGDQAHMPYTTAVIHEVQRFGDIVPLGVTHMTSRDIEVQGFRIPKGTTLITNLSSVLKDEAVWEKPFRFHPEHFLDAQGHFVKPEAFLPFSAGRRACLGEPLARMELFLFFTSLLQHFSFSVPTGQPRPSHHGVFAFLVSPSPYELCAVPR
Chain of Cytochrome P450 3A4 (P08684 whole entry): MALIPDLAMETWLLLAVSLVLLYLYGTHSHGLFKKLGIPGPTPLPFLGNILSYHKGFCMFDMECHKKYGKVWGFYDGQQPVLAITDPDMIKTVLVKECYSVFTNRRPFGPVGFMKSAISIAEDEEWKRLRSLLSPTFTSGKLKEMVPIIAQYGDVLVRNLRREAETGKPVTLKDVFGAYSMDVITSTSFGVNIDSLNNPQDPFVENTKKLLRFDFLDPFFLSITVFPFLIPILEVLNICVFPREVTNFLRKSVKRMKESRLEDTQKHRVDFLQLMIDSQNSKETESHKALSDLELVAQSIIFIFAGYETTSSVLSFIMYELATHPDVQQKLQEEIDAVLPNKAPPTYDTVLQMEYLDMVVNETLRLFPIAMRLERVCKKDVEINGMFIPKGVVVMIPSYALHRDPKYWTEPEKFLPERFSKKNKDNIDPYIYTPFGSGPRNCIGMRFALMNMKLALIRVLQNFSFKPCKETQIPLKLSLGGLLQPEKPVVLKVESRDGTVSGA
Chain of Metabotropic glutamate receptor 1 (Rattus norvegicus, UniProt P23385) (P23385 whole entry): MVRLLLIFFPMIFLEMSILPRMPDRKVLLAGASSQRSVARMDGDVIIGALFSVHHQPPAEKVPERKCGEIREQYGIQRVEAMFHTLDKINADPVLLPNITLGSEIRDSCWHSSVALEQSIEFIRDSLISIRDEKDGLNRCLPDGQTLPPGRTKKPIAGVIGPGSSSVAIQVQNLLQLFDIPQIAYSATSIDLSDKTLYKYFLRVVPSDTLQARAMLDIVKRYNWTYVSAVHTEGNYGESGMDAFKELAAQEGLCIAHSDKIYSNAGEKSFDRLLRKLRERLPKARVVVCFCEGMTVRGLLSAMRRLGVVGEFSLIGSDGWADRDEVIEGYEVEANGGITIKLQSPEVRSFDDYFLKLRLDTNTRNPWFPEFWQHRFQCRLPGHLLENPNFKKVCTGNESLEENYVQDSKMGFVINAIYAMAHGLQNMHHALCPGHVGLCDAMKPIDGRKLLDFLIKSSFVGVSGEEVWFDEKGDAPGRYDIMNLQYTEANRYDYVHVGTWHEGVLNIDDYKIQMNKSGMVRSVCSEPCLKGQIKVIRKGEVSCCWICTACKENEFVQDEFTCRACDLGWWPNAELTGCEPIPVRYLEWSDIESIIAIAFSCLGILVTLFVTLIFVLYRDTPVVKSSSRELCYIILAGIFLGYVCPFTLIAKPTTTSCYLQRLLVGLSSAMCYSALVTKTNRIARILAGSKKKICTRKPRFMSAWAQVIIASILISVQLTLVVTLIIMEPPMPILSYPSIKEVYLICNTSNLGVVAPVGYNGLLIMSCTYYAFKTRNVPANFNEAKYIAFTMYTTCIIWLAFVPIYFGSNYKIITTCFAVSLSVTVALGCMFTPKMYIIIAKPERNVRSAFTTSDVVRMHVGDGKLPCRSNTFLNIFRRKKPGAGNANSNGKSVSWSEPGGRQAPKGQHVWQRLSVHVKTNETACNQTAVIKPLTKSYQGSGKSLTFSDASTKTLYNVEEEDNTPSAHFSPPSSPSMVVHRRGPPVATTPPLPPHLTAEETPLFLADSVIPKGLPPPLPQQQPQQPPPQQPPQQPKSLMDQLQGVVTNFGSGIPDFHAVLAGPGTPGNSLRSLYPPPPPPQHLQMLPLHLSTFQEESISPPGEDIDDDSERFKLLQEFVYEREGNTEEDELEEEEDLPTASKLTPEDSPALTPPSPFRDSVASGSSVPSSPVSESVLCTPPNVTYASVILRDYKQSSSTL
Chain of Cytochrome P450 2C9 (P11712 whole entry): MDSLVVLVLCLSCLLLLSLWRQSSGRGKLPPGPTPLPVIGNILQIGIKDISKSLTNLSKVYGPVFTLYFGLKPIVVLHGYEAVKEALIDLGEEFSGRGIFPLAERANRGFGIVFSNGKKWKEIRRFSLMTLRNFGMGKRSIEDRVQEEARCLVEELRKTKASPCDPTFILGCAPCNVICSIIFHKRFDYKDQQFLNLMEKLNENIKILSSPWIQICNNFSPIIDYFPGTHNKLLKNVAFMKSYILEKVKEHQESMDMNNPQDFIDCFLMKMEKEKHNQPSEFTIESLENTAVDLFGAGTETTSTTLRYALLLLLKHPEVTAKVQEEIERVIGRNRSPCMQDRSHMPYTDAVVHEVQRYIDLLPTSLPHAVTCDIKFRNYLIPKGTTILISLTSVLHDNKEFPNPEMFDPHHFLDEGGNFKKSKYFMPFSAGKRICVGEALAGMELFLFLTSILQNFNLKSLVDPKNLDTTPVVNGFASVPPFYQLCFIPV
T3 sequence (Q14833 whole entry): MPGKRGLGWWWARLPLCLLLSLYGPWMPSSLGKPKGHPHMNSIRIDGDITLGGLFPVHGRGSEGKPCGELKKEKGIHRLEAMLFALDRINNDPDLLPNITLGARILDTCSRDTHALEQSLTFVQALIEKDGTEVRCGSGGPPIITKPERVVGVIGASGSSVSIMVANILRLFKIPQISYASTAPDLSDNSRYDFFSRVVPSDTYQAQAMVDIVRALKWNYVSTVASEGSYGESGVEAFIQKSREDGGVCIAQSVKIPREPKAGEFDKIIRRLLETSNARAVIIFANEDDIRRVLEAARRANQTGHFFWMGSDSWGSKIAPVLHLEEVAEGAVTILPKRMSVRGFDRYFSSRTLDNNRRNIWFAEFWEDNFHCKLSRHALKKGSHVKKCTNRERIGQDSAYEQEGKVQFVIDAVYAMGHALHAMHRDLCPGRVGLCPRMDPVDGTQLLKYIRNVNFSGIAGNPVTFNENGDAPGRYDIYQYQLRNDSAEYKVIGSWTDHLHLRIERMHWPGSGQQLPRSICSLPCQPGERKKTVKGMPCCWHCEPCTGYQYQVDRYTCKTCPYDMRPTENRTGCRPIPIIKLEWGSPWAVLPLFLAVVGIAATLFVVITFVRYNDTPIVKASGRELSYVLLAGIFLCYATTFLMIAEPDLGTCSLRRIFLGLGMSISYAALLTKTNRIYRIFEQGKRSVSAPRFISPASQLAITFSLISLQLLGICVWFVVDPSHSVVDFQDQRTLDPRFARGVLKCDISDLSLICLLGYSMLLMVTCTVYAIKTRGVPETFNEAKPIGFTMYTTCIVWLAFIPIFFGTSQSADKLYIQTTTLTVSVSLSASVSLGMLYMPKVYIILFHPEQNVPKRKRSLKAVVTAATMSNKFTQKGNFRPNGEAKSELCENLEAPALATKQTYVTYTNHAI

In the case of `O=C(Nc1ccc(N2C(=O)c3cccc(Cl)c3C2=O)c(Cl)c1)c1ncccc1Cl`, the Stability entry in [1] and in [2] was “Unstable” in each case. Moreover, the IC50 in [3], in [6], in data set [7] and in data set [9] was more than 30 µM throughout. Moreover, the values for the concentration at 0.25 h in data set [4] and in [5] were 336 ng/mL and 284 ng/mL, respectively. In addition, the figures for the EC50 in [8] (hek293) and in data set [10] were 0.39 µM and 0.356 µM, respectively.
Consider `Cc1ccoc1C(=O)Nc1ccc(N2C(=O)c3ccncc3C2=O)c(Cl)c1`, for which the %max was 94% in data set [11], 18% in [17] and 115% in data set [21]. For the same compound, the fold change (FC) in data set [12] was less than 2; in data set [19], less than 2; in [20] it was less than 2; in [27], 10.9; in data set [28], less than 2; in data set [29] it was less than 2. In addition, the fold change (FC) in [31] is less than 2. For the same compound, the Activity in [13] was less than 20%; in [25], “Non-toxic”. Further, the MRT in data set [14] is 7.85 min. Also, in data set [15], the CLint scaled at 1 µM came out at 167 mL/min/kg. The Stability result in [1] is given as “Unstable”. Further, the concentration in [16] amounted to 2520 nM. Moreover, in data set [18], the Kp at 0.25 h amounted to 2.81. Besides, the IC50 in [3], in [6], in data set [7] and in [9] was more than 30 µM throughout. The concentration at 0.25 h in [4] was found to be 12.5 ng/mL; in [5], 35.2 ng/mL. Besides, in data set [22], the Fu is 0.03. Further, the figures for the EC50 in data set [23], in data set [8] and in data set [10] were more than 10 µM, 0.0988 µM and 0.113 µM, respectively. The same compound had a half-life in [24] of 5.38 min. The compound further registered a clearance in data set [26] of 382 mL/min/kg. Further, in data set [30], the Vdss was 3 L/kg.
In [14], `O=C(Nc1nc(C(F)(F)F)co1)C1c2ccccc2Oc2ccccc21` gave an MRT of 50 min. In addition, the Kp at 0.25 h in data set [18] amounted to 0.29. In addition, the IC50 in [3] and in data set [7] was more than 30 µM in each case. In addition, the concentration at 0.25 h in data set [4] was determined as 276 ng/mL; in data set [5] it was 81 ng/mL. For the same compound, the Fu in [22] is 0.003; in data set [32], 0.014. Further, in [24], the half-life stood at 54 min. In addition, the Activity entry in [25] is given as “Non-toxic”. Moreover, in [26], the clearance amounted to 35 mL/min/kg. The Vdss in [30] amounted to 1.34 L/kg.

The values above are taken from ChEMBL document CHEMBL3627606, “Development of Novel, CNS Penetrant Positive Allosteric Modulators for the Metabotropic Glutamate Receptor Subtype 1 (mGlu1), Based on an N-(3-Chloro-4-(1,3-dioxoisoindolin-2-yl)phenyl)-3-methylfuran-2-carboxamide Scaffold, That Potentiate Wild Type and Mutant mGlu1 Receptors Found in …” (J Med Chem, 2015).
